Test results from ChEMBL document CHEMBL1124769, “Retinobenzoic acids. 5. Retinoidal activities of compounds having a trimethylsilyl or trimethylgermyl group(s) in human promyelocytic leukemia cells HL-60” (1990).

Experiments:
HL-60 [1] = assay: Relative activity against human promyelocytic leukemia HL-60 cells.; assay type: functional
Procedure, shortened: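 Relative activity was computed as ED50 of retinoic acid ÷ ED50 of test compound × 100. Both ED50s came from concurrent 4-day HL-60 NBT-reduction differentiation assays spanning 5 orders of magnitude in concentration, each run at least twice. Values are representative ones or means.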

HL-60 [2] = assay: Ability to induce differentiation of human promyelocytic leukemia cell line HL-60 to mature granulocytes.; assay type: functional; conditions: for EC50: read-out: ED50 (the source's name)
Procedure, shortened: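 HL-60 cells in RPMI1640 with 5% FCS, penicillin G and streptomycin, at 37 °C in 5% CO2. Seeded at ~8 × 10^4 cells/mL and exposed 4 days to compound from a 0.2 mM ethanol stock (final ethanol <0.5%, ethanol-only controls). Read by Wright-Giemsa differential counts and NBT reduction (0.2% NBT plus TPA, 20 min, 37 °C), ≥200 cells each. ED50 from NBT data (van der Waerden method).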

| EC50 (HL-60 [2]) [nM] | Compound | Relative activity (HL-60 [1]) | ED50 (HL-60 [2]) [nM] |
| --- | --- | --- | --- |
|  | 4-[3-Oxo-3-(3-trimethylgermanyl-phenyl)-propenyl]-benzoic acid (Ch60G) | 4.5 | 40 |
| 1 | C[Si](C)(C)c1cccc(/C=C/c2ccc(C(=O)O)cc2)c1 | 85 |  |
|  | CC(C)(C)c1ccc(C(=O)/C=C/c2ccc(C(=O)O)cc2)cc1 | 3.9 |  |
| 0.79 | CC1(C)CCC(C)(C)c2cc(NC(=O)c3ccc(C(=O)O)cc3)ccc21 [TAMIBAROTENE] |  |  |
| 48 | CC(C)(C)c1cc(C(=O)Nc2ccc(C(=O)O)cc2)cc(C(C)(C)C)c1 | 5.6 |  |
|  | CC(C)(C)c1cc(C(=O)/C=C/c2ccc(C(=O)O)cc2)cc(C(C)(C)C)c1 | 640 |  |
|  | CC(C)(C)c1cccc(/C=C/c2ccc(C(=O)O)cc2)c1 | 13 |  |
| 30 | C[Si](C)(C)c1cc(NC(=O)c2ccc(C(=O)O)cc2)cc([Si](C)(C)C)c1 | 13 |  |
| 680 | CC(C)c1cccc(NC(=O)c2ccc(C(=O)O)cc2)c1 |  |  |
|  | N-(3,5-Bis-trimethylgermanyl-phenyl)-terephthalamic acid (Am55G) | 15 | 42 |
| 9.2 | C[Si](C)(C)c1cc(C(=O)Nc2ccc(C(=O)O)cc2)cc([Si](C)(C)C)c1 [AMSILAROTENE] | 52.7 |  |
|  | 4-[3-(2,5-Bis-trimethylgermanyl-phenyl)-3-oxo-propenyl]-benzoic acid (Ch55G) | 1000 | 0.21 |
| 85 | C[Si](C)(C)c1cccc(NC(=O)c2ccc(C(=O)O)cc2)c1 | 2.4 |  |
| 700 | CC(C)(C)c1cccc(NC(=O)c2ccc(C(=O)O)cc2)c1 | 0.32 |  |
| 2.4 | CC1=C(/C=C/C(C)=C/C=C/C(C)=C/C(=O)O)C(C)(C)CCC1 [TRETINOIN] | 100 |  |
| 170 | CCc1ccc(C(=O)/C=C/c2ccc(C(=O)O)cc2)cc1CC |  |  |
| 36 | CC(C)(C)c1cc(NC(=O)c2ccc(C(=O)O)cc2)cc(C(C)(C)C)c1 | 15 |  |
| 0.14 | C[Si](C)(C)c1cc(C(=O)/C=C/c2ccc(C(=O)O)cc2)cc([Si](C)(C)C)c1 | 860 |  |
| 44 | C[Si](C)(C)c1cccc(C(=O)/C=C/c2ccc(C(=O)O)cc2)c1 | 1.8 |  |
| 160 | CC(C)(C)c1cccc(C(=O)/C=C/c2ccc(C(=O)O)cc2)c1 | 0.81 |  |
